From PMC5460915 (Molecular pharmaceutics, 2015)

Tests used:
[1] = system: NTR1-expressing HT-29 tumor; assay: Immunohistochemistry and fluorescence microscopy of HT-29 tumor sections; format: in vivo, mice bearing human HT-29 xenograft
Summary of the method: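 Dye-conjugated test compound given i.v. to HT-29 xenograft mice, with or without a blocking dose of NT peptide. Tumors taken 4 h p.i., […], cut at 6 μm (cryostat, −25 °C) and fixed in ice-cold acetone for 15 min. Peroxidase quenched with 3% H2O2 in methanol, then blocked with 10% horse serum for 1 h at RT. Anti-CD31 with labelled secondary (1:200), DAPI 2 μg/mL for 20 min at 37 °C. Confocal imaging, 40× objective.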

[2] = target: NTR1 (NTR1-positive HT-29 cells) (Homo sapiens, UniProt P30989); assay: In vitro competitive cell binding assay against 125I-NT; settings: as supported by the similar IC50 values
[3] = system: NTR1-positive HT-29 tumor; assay: Ex vivo near-infrared fluorescence imaging of tumors and organs; format: in vivo, mice bearing human HT-29 xenograft
[4] = Biodistribution in nude mice bearing HT-29 tumor; format: in vivo, nude mice bearing HT-29 xenograft; settings: for tissue uptake at 4 h: male, athymic nude BALB/c nu/nu, mouse, total radioactivity
Summary of the method: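 HT-29 cells (McCoy's 5A, 10% FBS, 37 °C, 5% CO2; trypsin-EDTA at 80% confluence) at 1 × 10^6 per 0.1 mL s.c. in the shoulder of 4–6-wk male BALB/c nu/nu mice, used at ≥3 mm tumor diameter. 3.7 MBq 64Cu-labelled test compound (HPLC-purified, in PBS) given. Mice killed under inhalation anesthesia 4 h p.i.; tissues weighed and gamma-counted. Group mean %ID/g ± SD.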

[5] = In vitro stability in PBS; format: physicochemical; settings: PBS (1×), 37 MBq/mL, radio-HPLC
Summary of the method: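 64Cu-labelled test compound HPLC-purified, solvent evaporated and taken up in 1× PBS at 37 MBq/mL. Radiochemical purity by radio-HPLC at 30 min, 2 h and 6 h of incubation.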

[6] = system: NTR1-positive HT-29 tumor; assay: Small animal PET imaging in HT-29 xenograft mice; format: in vivo, human HT-29 xenograft in male athymic mice (BALB/c nu/nu)
Summary of the method: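 Xenografts were HT-29 cells, 1 × 10^6 per 0.1 mL s.c. in the shoulder, tumors ≥3 mm. Radioligand labelled with 64CuCl2 in NH4OAc pH 5.5 at 37 °C for 60 min, HPLC-purified, in PBS (about 10.2 GBq/μmol). About 3.7 MBq via tail vein, n = 3/group; blocking group co-given 100 μg unlabelled NT. PET at 1 and 4 h p.i. ROI counts/g/min (1 g/mL density assumed) divided by injected dose gave %ID/g.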

[7] = system: NTR1-positive HT-29 tumor; assay: In vivo near-infrared fluorescence imaging; set-up: species or system mice bearing human HT-29 xenograft; settings: 1.5 nmol i.v., 1 and 4 h p.i., Cy5.5 filter set

NTR1 (NTR1-positive HT-29 cells), sequence (P30989 whole entry): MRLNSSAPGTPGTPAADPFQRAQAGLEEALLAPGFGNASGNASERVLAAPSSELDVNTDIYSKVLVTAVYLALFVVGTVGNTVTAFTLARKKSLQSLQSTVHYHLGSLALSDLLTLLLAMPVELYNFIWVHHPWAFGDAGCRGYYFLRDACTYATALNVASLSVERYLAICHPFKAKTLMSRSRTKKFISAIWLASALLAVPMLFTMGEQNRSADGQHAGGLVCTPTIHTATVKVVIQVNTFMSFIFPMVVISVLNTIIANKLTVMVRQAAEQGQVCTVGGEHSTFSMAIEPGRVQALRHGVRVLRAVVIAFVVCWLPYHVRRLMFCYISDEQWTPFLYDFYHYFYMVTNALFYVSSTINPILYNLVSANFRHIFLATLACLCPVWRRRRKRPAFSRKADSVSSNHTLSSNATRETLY

Row | SMILES | fluorescent signal in tumors of blocking animals (in words) ([1]; 4 h p.i., with blocking dose of NT peptide vs without) | specific binding in HT-29 tumor (in words) ([1]; FL microscope, coinjected Cys-NT peptide) | binding affinity compared between DOTA-NT-Cy5.5 and NT (in words) [2] | tumor uptake relative to liver, optical imaging (in words) ([3]; HT-29 tumor vs liver, optical imaging) | tumor to muscle contrast (in words) ([3]; PET and ex vivo fluorescence, 4 h p.i.) | organs with high probe uptake (in words) ([3]; ex vivo fluorescence, 1.5 nmol i.v., 4 h p.i.) | tumor-to-muscle ratio ([4]; 4 h p.i., based on biodistribution, HT-29 xenograft, mean ± SD) | tumor uptake relative to liver, PET and biodistribution (in words) ([4]; HT-29 tumor vs liver, PET imaging and biodistribution) | muscle, lung, and heart uptake (in words) ([4]; biodistribution, 4 h p.i., 3.7 MBq) | tissue uptake at 4 h ([4]; kidney, 3.7 MBq) | tissue uptake at 4 h ([4]; liver, 3.7 MBq) | radiochemical purity ([5]; 30 min after incubation) | radiochemical purity ([5]; 2 h after incubation) | radiochemical purity ([5]; 6 h after incubation) | tumor uptake ([6]; PET ROI, HT-29 xenograft, 1 h p.i., ~3.7 MBq tail vein, n = 3/group, mean ± SD) | inhibition of tumor uptake by nonradioactive Cys-NT (in words) ([6]; blocking experiment, P < 0.05, all time points (Figures 3 and 5: PET and fluorescence)) | uptake in normal organs, blocked vs unblocked (in words) ([6]; liver, kidneys, muscle, with vs without 100 μg unlabeled NT) | tumor fluorescence signal in vivo (in words) [7]
1 | CC[C@H](C)[C@H](NC(=O)[C@H](Cc1ccc(O)cc1)NC(=O)[C@@H]1CCCN1C(=O)[C@H](CCCNC(=N)N)NC(=O)[C@H](CCCNC(=N)N)NC(=O)[C@@H]1CCCN1C(=O)[C@H](CCCCN)NC(=O)[C@H](CSC1CC(=O)N(CCNC(=O)CCCCC[N+]2=C(C=CC=CC=C3N(CC)c4ccc5c(S(=O)(=O)O)cc(S(=O)(=O)[O-])cc5c4C3(C)C)C(C)(C)c3c2ccc2c(S(=O)(=O)O)cc(S(=O)(=O)O)cc32)C1=O)NC(=O)CN1CCN(CC(=O)O)CCN(CC(=O)O)CCN(CC(=O)O)CC1)C(=O)N[C@@H](CC(C)C)C(=O)O (stereo partly drawn) [DOTA-NT-Cy5.5] | very weak fluorescent signals | tumor localization was clearly inhibited by coinjected Cys-NT peptide | not significantly different | – | – | – | – | – | – | – | – | – | – | – | – | – | – | –
2 | CC[C@H](C)[C@H](NC(=O)[C@H](Cc1ccc(O)cc1)NC(=O)[C@@H]1CCCN1C(=O)[C@H](CCCNC(=N)N)NC(=O)[C@H](CCCNC(=N)N)NC(=O)[C@@H]1CCCN1C(=O)[C@H](CCCCN)NC(=O)[C@H](CSC1CC(=O)N(CCNC(=O)CCCCC[N+]2=C(C=CC=CC=C3N(CC)c4ccc5c(S(=O)(=O)O)cc(S(=O)(=O)[O-])cc5c4C3(C)C)C(C)(C)c3c2ccc2c(S(=O)(=O)O)cc(S(=O)(=O)O)cc32)C1=O)NC(=O)CN1CCN(CC(=O)O)CCN(CC(=O)O)CCN(CC(=O)O)CC1)C(=O)N[C@@H](CC(C)C)C(=O)O (stereo partly drawn) [^64Cu-DOTA-NT-Cy5.5, metal not drawn] | – | – | – | higher tumor uptake than liver | both PET and fluorescence gave good tumor to muscle contrast | The tumor, liver, and kidneys are three motifs that showed high probe uptake | 17.44 ± 3.25 | HT-29 tumor has lower uptake than liver | The muscle, lung, and heart had relatively low uptake | 14.2 ± 1.33 %ID/g | 4.63 ± 0.74 %ID/g | greater than 98.9% | > 96.9% | > 90.8% | 1.91 ± 0.22 %ID/g | nonradioactive Cys-NT peptide significantly (P < 0.05) inhibited the tumor uptake | no significant difference in most of the normal organs | the HT-29 tumor lit up at all the time points examined
